Laboratory results: article PMC10125367 (ACS Bio & Med Chem Au, 2022)

Tests used:
SOS = settings: read-out: IC50 in vitro; inhibits SOS; ref 20 Kessler, et al.; cited from earlier work
Raf = settings: read-out: IC50 in vitro; inhibits Raf; ref 20 Kessler, et al.; cited from earlier work
MDR1 = experiment: Permeability and efflux in MDR1-MDCK cell monolayer system; assay type: in vitro ADME; settings: dog, MDCK-MDR1
MDR1 (P-gp) = experiment: as above; assay type: in vitro ADME; settings: dog
MDR1-MDCK cell monolayer = experiment: as above; assay type: in vitro ADME; settings: corrected for cell volume on donor side
KRAS(G12D) [1] = target: T1, KRAS(G12D) (Homo sapiens, UniProt P01116, G12D); experiment: Microscale thermophoresis; assay type: binding; settings: Kd from MST, GDP-bound KRAS(G12D)
KRAS(WT) [2] = target: T2, KRAS(WT) (Homo sapiens, UniProt P01116); experiment: Microscale thermophoresis; assay type: binding; settings: Kd from MST, GDP-bound KRAS(WT)
Microsomal stability [3] = assay type: in vitro ADME; settings: human, microsomes
KRAS(WT) with SOS = KRAS(WT) with SOS (Homo sapiens, UniProt P01116); experiment: SOS-mediated GDP/GTP nucleotide exchange; assay type: biochemical
In short: (§1)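 Recombinant KRAS(WT), BODIPY-GTP (BGTP) and, for SOS-mediated exchange, SOS are each at 0.5 μM. Buffer is 25 mM Tris Cl pH 7.5, 50 mM NaCl, 10 mM MgCl2, with test compound at 0–50 μM. Fluorescence rise on BGTP binding is normalised to the 60 s and KRAS-alone maximum values. Rates come from linear (intrinsic) or single-exponential (SOS) fits, and EC50 from fitting rate versus concentration.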

Microsomal stability [4] = assay type: in vitro ADME; settings: mouse, microsomes
GDP-KRAS(Q61H) = GDP-KRAS(Q61H) (Homo sapiens, UniProt P01116, Q61H); experiment: Isothermal titration calorimetry; assay type: binding
Microsomal stability [5] = assay type: in vitro ADME; settings: rat, microsomes
NRAS = NRAS (Homo sapiens, UniProt P01111); experiment: Thermal shift assay; assay type: binding; settings: 50 μM compound
GDP-KRAS(G12C) = GDP-KRAS(G12C) (Homo sapiens, UniProt P01116, G12C); experiment: Isothermal titration calorimetry; assay type: binding
KRAS(G12C) = KRAS(G12C) (Homo sapiens, UniProt P01116, G12C); experiment: Microscale thermophoresis; assay type: binding
[6] = test system: BHK cells expressing GFP-tagged KRAS(G12D); experiment: Cell signaling assay; assay type: cell-based, baby hamster
In short: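 Whole-cell lysates were immunoblotted for phospho-c-Raf, phospho-ERK and phospho-AKT, with vinculin as loading control. Levels were quantified relative to DMSO, averaged from three independent experiments and compared by unpaired Student's t test.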

GDP-KRAS(WT) = GDP-KRAS(WT) (Homo sapiens, UniProt P01116); experiment: Isothermal titration calorimetry; assay type: binding; settings: Kd from ITC, GDP-bound KRAS(WT), 25 °C
KRAS(Q61H) = KRAS(Q61H) (Homo sapiens, UniProt P01116, Q61H); experiment: Microscale thermophoresis; assay type: binding
KRAS with SOS = KRAS with SOS (Homo sapiens, UniProt P01116); experiment: SOS-mediated nucleotide release; assay type: biochemical; settings: 50 µM ligand, 100 µM GTP, 0.5 µM SOS
KRAS(WT) [7] = target: T2, KRAS(WT); experiment: Intrinsic GDP/GTP nucleotide exchange; assay type: biochemical
In short: as §1

HRAS = HRAS (Homo sapiens, UniProt P01112); experiment: Thermal shift assay; assay type: binding; settings: 50 μM compound
KRAS(WT) [8] = target: T2, KRAS(WT); experiment: Intrinsic fluorescence; assay type: binding; settings: 0 to 50 µM ligand, 2 µM KRAS; qualitative
[9] = test system: MIAPaCa-2 xenograft tumor; experiment: MIAPaCa-2 subcutaneous xenograft tumor model; assay type: in vivo, mouse; settings: 5 mg/kg IP
In short: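 Nude mice received MIAPaCa-2 cells subcutaneously in the hind flank and were split after 3 days into groups of equal mean tumour volume (8 vehicle, 7 treated). Dosing was 5 mg/kg test compound in corn oil, or DMSO in corn oil, intraperitoneally 5 days/week. Caliper volumes, (length × width²)/2, were taken twice weekly and body weights weekly. Tumour lysates were blotted for p-ERK, total ERK and GAPDH.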

GDP-KRAS(G12D) = GDP-KRAS(G12D) (Homo sapiens, UniProt P01116, G12D); experiment: Isothermal titration calorimetry; assay type: binding
KRAS = KRAS (Homo sapiens, UniProt P01116); experiment: Intrinsic nucleotide release; assay type: biochemical; settings: 50 µM ligand, 100 µM GTP
[10] = target: KRAS(G12D)-RafRBD interaction (Homo sapiens, UniProt P01116, G12D); experiment: RBD pull-down assay in BHK cell lysates; assay type: cell-based, baby hamster; settings: lysates treated with 10 μM or more, 1 h
In short: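 GTP-bound GFP-KRAS(G12D) and endogenous RAS were pulled down with GST-c-Raf RBD and detected by western blot, with total GFP-KRAS(G12D) and total RAS as loading controls. Signals were normalised to DMSO and averaged over three independent experiments, with unpaired Student's t test.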

GDP-KRAS(G13D) = GDP-KRAS(G13D) (Homo sapiens, UniProt P01116, G13D); experiment: Isothermal titration calorimetry; assay type: binding
[11] = test system: cancer cells expressing various mutants of KRAS; experiment: Cell proliferation, summary; assay type: cell-based
KRAS(G12D) [12] = target: T1, KRAS(G12D); experiment: Intrinsic fluorescence; assay type: binding; settings: 0 to 50 µM ligand, 2 µM KRAS; qualitative
[13] = MDCK-MDR1, Papparent efflux ratio (ER)

NRAS, sequence (P01111 whole entry): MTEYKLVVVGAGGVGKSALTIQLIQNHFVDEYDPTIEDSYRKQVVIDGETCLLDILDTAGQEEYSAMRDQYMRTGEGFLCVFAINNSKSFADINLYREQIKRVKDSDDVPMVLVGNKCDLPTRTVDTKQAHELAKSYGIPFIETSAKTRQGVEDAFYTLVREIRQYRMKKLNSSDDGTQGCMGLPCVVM
HRAS, sequence (P01112 whole entry): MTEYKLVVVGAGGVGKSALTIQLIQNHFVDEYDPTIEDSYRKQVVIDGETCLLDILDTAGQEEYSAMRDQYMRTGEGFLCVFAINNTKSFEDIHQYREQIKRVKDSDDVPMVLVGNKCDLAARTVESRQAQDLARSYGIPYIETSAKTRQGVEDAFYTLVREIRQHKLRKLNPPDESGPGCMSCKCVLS

Cn1cnc(Cn2ccc3ccc(CNCc4[nH]c5ccccc5c4[C@H]4NC(=O)c5ccc(O)cc54)cc32)c1 [BI-2852]
IC50 (SOS): 0.5 to 0.7 µM | IC50 (Raf): 0.5 to 0.7 µM

CC(C)NCC(O)COc1cccc2ccccc12 (centres unmarked) [propranolol]
Papp A→B (MDR1): 31.2 ×10⁻⁶ cm/s | Papp B→A (MDR1): 15 ×10⁻⁶ cm/s | efflux ratio (MDR1 (P-gp); [13]): 0.48 | efflux ratio (MDR1 (P-gp); MDCK-MDR1, Pexact efflux ratio): 0.52 | Pexact, A > B (MDR1-MDCK cell monolayer): 39.979 ×10⁻⁶ cm/s | Pexact, B > A (MDR1-MDCK cell monolayer): 20.715 ×10⁻⁶ cm/s

CC(C)CN(C[C@@H](O)[C@H](Cc1ccccc1)NC(=O)O[C@H]1CCOC1)S(=O)(=O)c1ccc(N)cc1 [amprenavir]
Papp A→B (MDR1): 1.65 ×10⁻⁶ cm/s | Papp B→A (MDR1): 17.1 ×10⁻⁶ cm/s | efflux ratio (MDR1 (P-gp); [13]): 10.3 | efflux ratio (MDR1 (P-gp); MDCK-MDR1, Pexact efflux ratio): 16.9 | Pexact, A > B (MDR1-MDCK cell monolayer): 1.436 ×10⁻⁶ cm/s | Pexact, B > A (MDR1-MDCK cell monolayer): 24.325 ×10⁻⁶ cm/s

O=C(O)c1cc(NC(=O)C2CC2c2ccccc2)ccc1O (centres unmarked) [ACA-14, 2-hydroxy-5-{[(2-phenylcyclopropyl)carbonyl]amino} benzoic acid]
Kd (KRAS(G12D) [1]): > 50 µM | Kd (KRAS(WT) [2]): 4.5 ± 1.5 µM | Intrinsic clearance (Microsomal stability [3]): < 0.3 mL/min/g | half-life (Microsomal stability [3]): > 3 h | EC50 (KRAS(WT) with SOS): 2.1 ± 0.4 µM | Intrinsic clearance (Microsomal stability [4]): < 0.3 mL/min/g | half-life (Microsomal stability [4]): > 3 h | Kd (GDP-KRAS(Q61H)): 1.04 µM | Intrinsic clearance (Microsomal stability [5]): < 0.3 mL/min/g | half-life (Microsomal stability [5]): > 3 h | Change in melting temperature (Tm) (NRAS): no measurable change | Kd (GDP-KRAS(G12C)): 11.8 µM | Kd (KRAS(G12C)): 0.34 ± 0.07 µM | Concentration required to inhibit MAPK signaling [6]: > 20 µM | Level of phosphorylated ERK (p-ERK) ([6]; 3 h, serum-starved): significantly reduced | Level of phosphorylated c-Raf (p-cRaf) ([6]; 3 h, serum-starved): significantly reduced | p-AKT level ([6]; 3 h, serum-starved, concentration range tested): little effect | Kd (GDP-KRAS(WT)): 1.1 µM | Kd (KRAS(Q61H)): 0.02 ± 0.01 µM | Effect on rate of SOS-mediated GDP release (KRAS with SOS): lack of effect | EC50 (KRAS(WT) [7]): 3.8 ± 0.6 µM | Change in melting temperature (Tm) (HRAS): no measurable change | Papp A→B (MDR1): 5.42 ×10⁻⁶ cm/s | Papp B→A (MDR1): 3.51 ×10⁻⁶ cm/s | efflux ratio (MDR1 (P-gp); [13]): 0.65 | efflux ratio (MDR1 (P-gp); MDCK-MDR1, Pexact efflux ratio): 0.72 | Pexact, A > B (MDR1-MDCK cell monolayer): 5.355 ×10⁻⁶ cm/s | Pexact, B > A (MDR1-MDCK cell monolayer): 3.833 ×10⁻⁶ cm/s | Change in intrinsic fluorescence of the compound on mixing with protein (KRAS(WT) [8]): concentration-dependent changes | Weight gain of treated mice ([9]; nude mice, 5 days per week): did not affect weight gain | Tumor growth ([9]; nude mice, 5 days per week, maintained until day 20): small but statistically significant reduction | ERK activation within tumors (p-ERK western blot) ([9]; tumor lysates): small but significant reduction | Kd (GDP-KRAS(G12D)): 45.9 µM | Effect on rate of intrinsic GDP release (KRAS): lack of effect | Level of GFP-tagged GTP-KRAS(G12D) pulled down by c-Raf RBD [10]: significantly reduced | Level of endogenous RAS pulled down by c-Raf RBD [10]: significantly reduced | Kd (GDP-KRAS(G13D)): 34.1 µM | Concentration required to inhibit proliferation [11]: > 20 µM | Change in intrinsic fluorescence of the compound on mixing with protein (KRAS(G12D) [12]): concentration-dependent changes
